Assay outcomes from PubChem BioAssay.
OX1R antag-1: antagonists of human orexin 1 receptor (OX1R). Orexin/Hypocretin receptor type 1 (Homo sapiens), O43613. OX1R-expressing cells, FRET antagonist read-out. inhibition, % at 6.6 µM. 1.8% of 330,000 active. AID 485270, 2010; in the data active = inhibition mostly above about 38%, no sharp cut-off; inactive = mostly below about 40%;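 also: 0% = agonist challenge alone and 100% = reference antagonist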
GPR7 antag: GPR7 receptor antagonists, primary screen, cell-based, fluorescence, single concentration; 1.1% of 290,000 active; Neuropeptides B/W receptor type 1 (Homo sapiens), P48145; inhibition, % at 4.4 µM; AID 1861, 2009; GPR7-expressing cells, fluorescence antagonist assay; in the data active = inhibition above about 16%, passing the limit was not always enough;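 also: cells stimulated with the agonist NPW; 0% = agonist with vehicle and 100% = vehicle without agonist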
Target sequence (P48145 whole entry, looked up): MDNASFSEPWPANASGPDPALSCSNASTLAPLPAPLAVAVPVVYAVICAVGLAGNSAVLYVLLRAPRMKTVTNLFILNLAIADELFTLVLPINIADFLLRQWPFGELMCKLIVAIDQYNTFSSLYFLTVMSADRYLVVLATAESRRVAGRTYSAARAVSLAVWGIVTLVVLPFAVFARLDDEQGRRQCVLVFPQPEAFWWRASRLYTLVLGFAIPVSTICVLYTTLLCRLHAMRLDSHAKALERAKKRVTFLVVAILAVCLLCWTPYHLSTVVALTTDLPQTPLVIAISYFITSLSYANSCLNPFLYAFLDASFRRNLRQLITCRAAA
CHO parental Ca: ATP-evoked calcium signal inhibitors, parental CHO, primary screen, counter-screen for OX1R antagonist project, cell-based, fluorescence, Fluo-8 calcium dye; parental CHO-K1, ATP-induced calcium, Fluo-8 fluorescence; inhibition, % at 5.6 µM; 0.63% of 330,000 active;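 active = inhibition above that plate's mean sample inhibition plus 3 SD, cut at about 26% in these data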;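 also: 0% = ATP-challenged DMSO wells and 100% = DMSO wells without ATP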
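material = parental CHO cells | also added = ATP as calcium-mobilizing challenge | dosing = single point at 5.6 µM | detection = intracellular calcium via Fluo-8 no-wash fluorescent dye | read-out = % inhibition | benchmarks = low control ATP plus DMSO, high control DMSO only | repeats = one well per compound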
TAAR1 antag: human TAAR1 antagonists, primary screen, Fluo-8 calcium fluorescence, CHO RD-HGA16 cells. AID 624466, 2012. Trace amine-associated receptor 1 (Homo sapiens), Q96RJ0. 1.5% of 360,000 active. inhibition, % at 3 µM. antagonist;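 active = inhibition above a per-plate cutoff, the mean inhibition of test compounds on that plate plus 3 SD, cut at about 49% in these data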;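 also: 0% = DMSO plus EC80 beta-PEA response and 100% = DMSO alone without agonist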
Target sequence (Q96RJ0 whole entry, looked up): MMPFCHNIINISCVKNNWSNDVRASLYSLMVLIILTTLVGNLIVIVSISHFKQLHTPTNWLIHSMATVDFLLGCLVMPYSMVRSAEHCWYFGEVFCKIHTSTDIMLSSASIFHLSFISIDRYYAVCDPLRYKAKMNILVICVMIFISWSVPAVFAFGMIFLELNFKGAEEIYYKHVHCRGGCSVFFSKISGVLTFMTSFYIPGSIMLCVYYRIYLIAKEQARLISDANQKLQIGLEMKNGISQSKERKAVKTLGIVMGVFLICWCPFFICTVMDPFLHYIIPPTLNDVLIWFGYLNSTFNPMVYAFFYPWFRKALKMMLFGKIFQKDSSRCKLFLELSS
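Test system: hTAAR1-expressing CHO RD-HGA16 cells, Gα16-coupled; Probe or stimulus: EC80 β-phenethylamine stimulus; Compound dosing: single nominal final test compound concentration of 3 µM; Timing: 140 s kinetic read after compound, 140 s after agonist; Signal: Fluo-8 calcium-sensitive fluorescence; Measure: % inhibition of agonist calcium response; Controls: DMSO and EC80 PEA controls.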
TAAR1 agonist: human TAAR1 agonists, primary screen, Fluo-8 calcium fluorescence, CHO RD-HGA16 cells; vehicle wells 0%, saturating PEA agonist 100%; activation, % at 3 µM; 0.99% of 360,000 active; AID 624467, 2012;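 active = activation above the mean activation of all test compounds in the run plus 3 SD, cut at about 38% in these data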
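test system = CHO RD-HGA16 cells carrying human TAAR1 plus Gα16 | schedule = 17-24 h seeding, 75 min 37 °C dye, 30 min RT | compound dosing = 3 µM single concentration | control set = DMSO and PEA EC100 | replicates = n 1 | signal = Fluo-8 fluorescence, 5 s baseline then 140 s kinetic read | measure = percent activation vs PEA EC100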
OX1R antag-2: OX1R (HCRTR1) antagonists, primary screen, fluorescence, CHO/OX1R cells, Fluo-8 calcium, orexin A | AID 434989, 2010 | Orexin/Hypocretin receptor type 1 (Homo sapiens), O43613 | inhibition, % at 5 µM | 0.43% of 330,000 active | Fluo-8 calcium fluorescence;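 active = inhibition above its plate's threshold, mean inhibition of all tested compounds on the plate plus 3 SD, cut at about 37% in these data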;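 also: 0% = orexin A challenge wells and 100% = SB-334867-A antagonist wells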
GPR7 antag cf: GPR7 receptor antagonists, confirmation, cell-based, fluorescence, single concentration. shares compounds with GPR7 antag. GPR7-expressing cells, calcium fluorescence antagonist mode. inhibition, % at 4.4 µM. 52% of 2,400 active; in the data active = inhibition above about 24%;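 also: stimulated with the GPR7 agonist NPW; 0% = agonist plus vehicle and 100% = vehicle alone without agonist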
MCHR1 antagonist: MCHR1 antagonists in cells, counter-screen for GPR7 antagonist project, cell-based, fluorescence, human. MCHR1-expressing cells, fluorescence antagonist assay. inhibition, % at 4.4 µM. shares compounds with GPR7 antag. 62% of 2,400 active; in the data active = inhibition above about 22%;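 also: 0% = vehicle with agonist and 100% = vehicle without agonist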
Starred values were filed as active, the others as inactive; . = no result given. This is a sample that favours compounds with a hit; in the whole collection about 4.6% have one here.

SMILES	OX1R antag-1	GPR7 antag	CHO parental Ca	TAAR1 antag	TAAR1 agonist	OX1R antag-2	GPR7 antag cf	MCHR1 antagonist
CCn1c(COc2ccc(C)cc2)nnc1SCC(=O)NCc1ccco1	25	24*	-32	7	3	-35	8	-7
Cc1ccc(-n2cccc2/C=C2/C(=N)N3C(=NC2=O)SN=C3S(C)(=O)=O)cc1	32	2	-16	26	6	-26	.	.
O=C(COC(=O)c1ccc(O)cc1)Nc1cc(S(=O)(=O)N2CCOCC2)ccc1N1CCOCC1	.	.	.	13	7	.	.	.
CCc1nc2cc(NC(=O)C3(C)CCCN(C(C)=O)C3)ccc2o1 (configuration not stated)	.	.	.	-2	2	.	.	.
N=c1c(C(=O)NCCc2ccccc2)cc2c(=O)n3ccccc3nc2n1CCCN1CCOCC1	45*	37*	-5	-8	-1	-7	35*	17
CCOc1ccc(C(=O)/C=C/c2ccc(SC)cc2)cc1	12	37*	-17	20	4	-16	41*	45*
Cc1ccsc1CN(C)c1ncnc2ccc(-c3ccoc3)cc12	.	.	.	-10	2	.	.	.
COc1ccc([N+](=O)[O-])cc1C(=O)NCCOc1ccc(Cl)cc1	23	48*	8	9	6	-33	42*	47*
CCCc1nc2c(C)cc(Br)cn2c1Cc1ccc(OC)cc1C	.	.	.	-24	1	.	.	.
O=C(NCCc1ccco1)C(=O)NCC1OCCCN1S(=O)(=O)c1ccc(F)cc1 (configuration not stated)	38	24*	-10	-20	4	13	-1	2
Cc1c(Cl)sn(-c2ccc(Cl)cc2)c1=O	.	25*	.	61*	12	.	73*	91*
CCCCCCn1c2c(c(=N)c3c1CCC3)CCC2	11	37*	5	3	14	-9	42*	46*
O=C(Cc1ccc(NC(=O)C2CCN(C(=O)C3CCCC3)CC2)cc1)Nc1cccc(C(=O)N2CCCC2)c1	.	.	.	-15	1	.	.	.
O[C@@H]1C[C@H](c2ccc(Cl)cc2)N(Cc2cccs2)C[C@H]1n1cc(C2CC2)nn1	.	.	.	-31	0	.	.	.
COc1cc(OC)c(CN2CCc3c([nH]c4ccccc34)C2)cc1Br	27	29*	-12	7	26	-1	21	5
Nc1ccccc1-c1nc2ccccc2c(=O)o1	15	49*	-4	-14	0	-2	8	18
CCCCCc1c(-c2cccc(F)c2)ncn1CCc1ccccc1OC	.	.	.	26	9	.	.	.
CCCC(=O)OC[C@H]1CN(C2CCCC2)S(=O)(=O)c2c(Oc3ccc(C(C)(C)C)cc3)cccc2O1	.	.	.	-19	2	.	.	.
Cc1ccc(-n2cccn2)c(CN2CCC(CO)(CCc3ccccc3)CC2)c1	.	21*	.	-7	4	.	32*	28*
COc1ccc(NC(=O)N(C)C[C@H]2Oc3c(NC(=O)Nc4ccccc4)cccc3C(=O)N([C@H](C)CO)C[C@@H]2C)cc1	4	.	1	27	5	-15	.	.
COc1ccc(OCC2CN(C3CCCC3)S(=O)(=O)CCO2)cc1 (configuration not stated)	.	.	.	11	0	.	.	.
COc1ccc(-c2cc(-c3nnc(COC(=O)CC4CCCC4)o3)c3ccccc3n2)cc1OC	4	-2	-2	29	4	-27	.	.
COc1ccc(NC(=O)COC(=O)c2c3c(nc4ccccc24)CCCC3)cc1Cl	75*	32*	-2	67*	9	14	35*	73*
CC(C)(CC(=O)O)CC(=O)Nc1ccc(Oc2ccc(C(C)(C)C)cc2)nc1	10	-7	-10	-7	5	-22	.	.
C[C@H](O)[C@@H]1CN2CCc3ccc(-c4ccc5c(c4)OCO5)cc3[C@@H]2C[C@@H]1N(C)Cc1ccccc1	.	.	.	-5	0	.	.	.
SMILES	OX1R antag-1	GPR7 antag	CHO parental Ca	TAAR1 antag	TAAR1 agonist	OX1R antag-2	GPR7 antag cf	MCHR1 antagonist
NC(Cc1cnc[nH]1)c1csc(Nc2ccc(C(F)(F)F)cn2)n1 (configuration not stated)	.	.	.	-23	3	.	.	.
CCOC(=O)[C@]12CCC=C1N(Cc1ccc(Cl)cc1Cl)C(=O)[C@H](CC(=O)NCc1ccccc1)C2	.	.	.	2	1	.	.	.
O=C(c1ccc(NS(=O)(=O)c2cccs2)cc1)N1CCCCC1	27	21*	-3	-4	8	3	-15	3
COC(=O)C1OC(OC2CC[C@]3(C)C(CC[C@@]4(C)[C@@H]3CC=C3[C@@H]5CC(C)(C)CC[C@]5(C(=O)OC5OC(CO)C(O)C(O)C5O)CC[C@]34C)C2(C)C)C(O)C(O)C1O[C@H]1OCC(O)C(O)C1O (some centres not stated)	-3	.	-5	.	.	16	.	.
O=C(NCc1ccc2c(c1)OCO2)C(=O)NCC1OCCN1S(=O)(=O)c1ccc(Cl)cc1 (configuration not stated)	8	3	-14	-18	2	-30	.	.
Cc1occc1C(=O)Nc1cccc(C(=O)O)c1	16	26*	-3	16	17	-10	-17	20
O=C(CSc1nnc(Cc2ccccc2)n1Cc1ccco1)NC1CCCC1	10	33*	-12	-7	5	-15	26*	13
CSc1cccc(N2CC(C(=O)NCCC3=CCCCC3)CC2=O)c1 (configuration not stated)	27	.	-26	-10	1	-29	.	.
CCCS(=O)(=O)NC(=O)C1(C)CCN(C(=O)c2oc3ccccc3c2C)C1 (configuration not stated)	.	.	.	-18	2	.	.	.
O=C(C[C@H]1CC[C@@H]2[C@H](COC[C@H](O)CN2C(=O)c2cnccn2)O1)NCc1ccc(Cl)cc1	.	.	.	-7	1	.	.	.
O=C(NCc1ccncc1)Nc1ccc(F)cc1	12	31*	2	-7	11	-5	-7	-10
O=C(CSc1cccc[n+]1[O-])Nc1ccc(Cl)cc1F	-1	.	4	-15	2	-24	.	.
O=C(Nc1cccnc1)c1ccc(COc2ccccc2Br)o1	22	69*	3	18	4	-16	33*	54*
